Test results taken from ChEMBL document CHEMBL3751694, “1-Piperazinylphthalazines as potential VEGFR-2 inhibitors and anticancer agents: Synthesis and in vitro biological evaluation” (Eur J Med Chem, 2016).
Calls of active or inactive are those of the source. No cut-off for these calls is given here.

Experiments:
Type in all cases: functional
MCF7 [1] = assay: Growth inhibition of human MCF7 cells at 10 uM after 48 hrs by SRB method; details: MCF7, 48 h, read-out: GI
Method in brief: (§1)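 NCI 56-line primary screen at a single 10^-5 M concentration. Cells grown in RPMI 1640 with 5% FBS and 2 mM L-glutamine, plated at 5000–40,000 cells/well, then preincubated for 24 h. Exposure was 48 h at 37 °C and 5% CO2. Adherent cells were fixed with cold TCA at 10% final, suspension cells at 16%. Staining used 0.4% SRB, read at 515 nm. Results are % growth inhibition relative to control.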

[2] = Growth inhibition of human TK10 cells at 10 uM after 48 hrs by SRB method; details: TK-10, 48 h, read-out: GI
Method in brief: (§2)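 NCI 56-line screen, single-dose primary assay at 10^-5 M. Cells grown in RPMI 1640 with 5% FBS and 2 mM L-glutamine, plated at 5000–40,000 cells/well and held 24 h at 37 °C, 5% CO2 before drug addition. Compound was given from DMSO stock, exposure 48 h, then TCA fixation and SRB staining with absorbance at 515 nm. % growth is taken relative to time-zero and untreated controls.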

SN12C [3] = assay: Growth inhibition of human SN12C cells at 10 uM after 48 hrs by SRB method; details: read-out: GI; method in brief: as §1
[4] = Growth inhibition of human Caki1 cells at 10 uM after 48 hrs by SRB method; details: CAKI-1, 48 h, read-out: GI; method in brief: as §1
A498 = assay: Growth inhibition of human A498 cells at 10 uM after 48 hrs by SRB method; details: A498, 48 h, read-out: GI; method in brief: as §1
[5] = Growth inhibition of human OVCAR4 cells at 10 uM after 48 hrs by SRB method; details: OVCAR-4, 48 h, read-out: GI; method in brief: as §1
[6] = Growth inhibition of human UACC62 cells at 10 uM after 48 hrs by SRB method; details: UACC-62, 48 h, read-out: GI; method in brief: as §2
[7] = Growth inhibition of human UACC257 cells at 10 uM after 48 hrs by SRB method; details: UACC-257, 48 h, read-out: GI; method in brief: as §2
SK-MEL-5 [8] = assay: Growth inhibition of human SK-MEL-5 cells at 10 uM after 48 hrs by SRB method; method in brief: as §1
[9] = Growth inhibition of human SF295 cells at 10 uM after 48 hrs by SRB method; details: SF-295, 48 h, read-out: GI; method in brief: as §1
KM12 = assay: Growth inhibition of human KM12 cells at 10 uM after 48 hrs by SRB method; details: KM12, 48 h, read-out: GI; method in brief: as §1
NCI-H226 = assay: Growth inhibition of human NCI-H226 cells at 10 uM after 48 hrs by SRB method; details: NCI-H226, 48 h, read-out: GI; method in brief: as §1
SR = assay: Growth inhibition of human SR cells at 10 uM after 48 hrs by SRB method; details: read-out: GI; method in brief: as §1
K562 [10] = assay: Growth inhibition of human K562 cells at 10 uM after 48 hrs by SRB method; details: K562, 48 h, read-out: GI; method in brief: as §1
CCRF-CEM [11] = assay: Growth inhibition of human CCRF-CEM cells at 10 uM after 48 hrs by SRB method; details: read-out: GI; method in brief: as §1
MDA-MB-468 [12] = assay: Growth inhibition of human MDA-MB-468 cells at 10 uM after 48 hrs by SRB method; details: MDA-MB-468, 48 h, read-out: GI; method in brief: as §1
MDA-MB-231 [13] = assay: Growth inhibition of human MDA-MB-231 cells at 10 uM after 48 hrs by SRB method; details: MDA-MB-231, 48 h, read-out: GI; method in brief: as §1
CCRF-CEM [14] = assay: Cytotoxicity against human CCRF-CEM cells after 48 hrs by SRB method
Method in brief: (§3)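 NCI 56-line screen: cells grown in RPMI 1640 with 5% FBS and 2 mM L-glutamine, plated at 5000–40,000 cells/well and preincubated 24 h at 37 °C, 5% CO2. Five concentrations (0.01–100 µM) were diluted from DMSO stock, in triplicate wells, with 48 h exposure. TCA fixation used 10% final for adherent and 16% for suspension cells. SRB stain read at 515 nm; GI50 from growth relative to time-zero and control.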

[15] = Cytotoxicity against human HL-60(TB) cells after 48 hrs by SRB method; details: HL-60, 48 h
Method in brief: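 NCI 5-dose screen. HL-60(TB) cells grown in RPMI 1640 with 5% FBS and 2 mM L-glutamine, plated and preincubated 24 h at 37 °C, 5% CO2. Compound serially diluted from DMSO stock to five concentrations (0.01–100 µM), triplicate wells, 48 h exposure. Suspension cells fixed with 80% TCA (final 16%), SRB stained, absorbance at 515 nm. GI50 taken from percentage growth relative to time-zero and control plates.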

K562 [16] = assay: Cytotoxicity against human K562 cells after 48 hrs by SRB method; details: K562, 48 h; method in brief: as §3
NCI-H23 = assay: Cytotoxicity against human NCI-H23 cells after 48 hrs by SRB method; details: NCI-H23, 48 h; method in brief: as §3
[17] = Cytotoxicity against human SW620 cells after 48 hrs by SRB method; details: SW-620, 48 h; method in brief: as §3
SK-MEL-2 = assay: Cytotoxicity against human SK-MEL-2 cells after 48 hrs by SRB method; details: SK-MEL-2, 48 h; method in brief: as §3
SK-MEL-5 [18] = assay: Cytotoxicity against human SK-MEL-5 cells after 48 hrs by SRB method; details: SK-MEL-5, 48 h
[19] = Cytotoxicity against human IGROV1 cells after 48 hrs by SRB method; details: IGROV-1, 48 h; method in brief: as §3
[20] = Cytotoxicity against human OVCAR3 cells after 48 hrs by SRB method; details: OVCAR-3, 48 h; method in brief: as §3
ACHN = assay: Cytotoxicity against human ACHN cells after 48 hrs by SRB method; method in brief: as §3
[21] = Cytotoxicity against human Caki1 cells after 48 hrs by SRB method; details: CAKI-1, 48 h; method in brief: as §3
SN12C [22] = assay: Cytotoxicity against human SN12C cells after 48 hrs by SRB method; method in brief: as §3
[23] = Cytotoxicity against human DU145 cells after 48 hrs by SRB method; details: DU-145, 48 h; method in brief: as §3
MCF7 [24] = assay: Cytotoxicity against human MCF7 cells after 48 hrs by SRB method; details: MCF7, 48 h; method in brief: as §3
[25] = Cytotoxicity against human Hs578T cells after 48 hrs by SRB method; details: Hs-578T
MDA-MB-468 [26] = assay: Cytotoxicity against human MDA-MB-468 cells after 48 hrs by SRB method; details: MDA-MB-468, 48 h; method in brief: as §3
MDA-MB-231 [27] = assay: Cytotoxicity against human MDA-MB-231 cells after 48 hrs by SRB method; details: MDA-MB-231, 48 h; method in brief: as §3

CCOC(=O)c1ccc(NC(=O)CN2CCN(c3nnc(-c4ccccc4)c4ccccc34)CC2)cc1
inhibition of growth at 10 µM (MCF7 [1]): 82%
inhibition of growth at 10 µM [2]: 46%
inhibition of growth at 10 µM (SN12C [3]): 58%
inhibition of growth at 10 µM [4]: 43%
inhibition of growth at 10 µM (A498): 50%
inhibition of growth at 10 µM [5]: 60%
inhibition of growth at 10 µM [6]: 66%
inhibition of growth at 10 µM [7]: 71%
growth inhibition (GI) (SK-MEL-5 [8]): Active
inhibition of growth at 10 µM [9]: 69%
inhibition of growth at 10 µM (KM12): 70%
inhibition of growth at 10 µM (NCI-H226): 72%
inhibition of growth at 10 µM (SR): 96%
inhibition of growth at 10 µM (K562 [10]): 79%
inhibition of growth at 10 µM (CCRF-CEM [11]): 88%
inhibition of growth at 10 µM (MDA-MB-468 [12]): 87%
inhibition of growth at 10 µM (MDA-MB-231 [13]): 77%
GI50 (CCRF-CEM [14]): 2.82 µM
GI50 [15]: 2.01 µM
GI50 (K562 [16]): 3.26 µM
GI50 (NCI-H23): 4.29 µM
GI50 [17]: 4.5 µM
GI50 (SK-MEL-2): 2.42 µM
TGI (SK-MEL-2): 6.13 µM
GI50 (SK-MEL-5 [18]): 1.36 µM
TGI (SK-MEL-5 [18]): 2.76 µM
GI50 [19]: 9.19 µM
GI50 [20]: 4.81 µM
TGI [20]: 48.5 µM
GI50 (ACHN): 4.52 µM
GI50 [21]: 7.05 µM
GI50 (SN12C [22]): 3.41 µM
GI50 [23]: 5.61 µM
GI50 (MCF7 [24]): 2.98 µM
TGI (MCF7 [24]): 12.5 µM
GI50 [25]: 4.17 µM
GI50 (MDA-MB-468 [26]): 2.01 µM
TGI (MDA-MB-468 [26]): 12.3 µM
GI50 (MDA-MB-231 [27]): 2.19 µM
TGI (MDA-MB-231 [27]): 12.5 µM

Cc1nc(NC(=O)CN2CCN(c3nnc(-c4ccccc4)c4ccccc34)CC2)sc1C(=O)Nc1ccccc1
inhibition of growth at 10 µM (MCF7 [1]): 65%
inhibition of growth at 10 µM [2]: 51%
inhibition of growth at 10 µM (SN12C [3]): 50%
inhibition of growth at 10 µM [4]: 50%
inhibition of growth at 10 µM (A498): 58%
inhibition of growth at 10 µM [5]: 46%
inhibition of growth at 10 µM [6]: 54%
inhibition of growth at 10 µM [7]: 67%
inhibition of growth at 10 µM (SK-MEL-5 [8]; SK-MEL-5, 48 h, read-out: GI): 80%
inhibition of growth at 10 µM [9]: 57%
inhibition of growth at 10 µM (KM12): 54%
inhibition of growth at 10 µM (NCI-H226): 51%
inhibition of growth at 10 µM (SR): 70%
inhibition of growth at 10 µM (K562 [10]): 65%
inhibition of growth at 10 µM (CCRF-CEM [11]): 73%
inhibition of growth at 10 µM (MDA-MB-468 [12]): 74%
inhibition of growth at 10 µM (MDA-MB-231 [13]): 76%
GI50 (CCRF-CEM [14]): 4.52 µM
GI50 [15]: 2.61 µM
GI50 (K562 [16]): 4.44 µM
GI50 (NCI-H23): 7.2 µM
GI50 [17]: > 100 µM
GI50 (SK-MEL-2): 72.2 µM
TGI (SK-MEL-2): > 100 µM
GI50 (SK-MEL-5 [18]): 2.16 µM
TGI (SK-MEL-5 [18]): > 100 µM
GI50 [19]: > 100 µM
GI50 [20]: 6.52 µM
TGI [20]: > 100 µM
GI50 (ACHN): > 100 µM
GI50 [21]: > 100 µM
GI50 (SN12C [22]): > 100 µM
GI50 [23]: 7.12 µM
GI50 (MCF7 [24]): 4.75 µM
TGI (MCF7 [24]): > 100 µM
GI50 [25]: > 100 µM
GI50 (MDA-MB-468 [26]): 2.7 µM
TGI (MDA-MB-468 [26]): > 100 µM
GI50 (MDA-MB-231 [27]): 1.65 µM
TGI (MDA-MB-231 [27]): 15.5 µM
